Screening results: PubChem BioAssay, Broad Institute
An excerpt weighted towards active compounds, which were near 2% of everything screened.
SR-BI DiI inh: mouse SR-BI HDL lipid transfer inhibition. ldlA[mSR-BI] CHO cells, DiI-HDL uptake fluorescence, 3 h. inhibition, % at 12.5 µM. 0.96% of 320,000 active;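 active = mean replicate inhibition of at least 70% and a set share of replicates each scoring 70 or more; inconclusive = meets just one of the two criteria; inactive = fails both criteria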;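 note: 0% = median of neutral control wells and 100% = median of positive control wells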
dFosB act: mouse delta FosB homodimer activation. activation, % at 25 µM. purified delta FosB, TAMRA-CDK5 oligo fluorescence polarization; percent of positive-control signal above neutral wells. 0.99% of 340,000 active. P13346;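 active = mean activation above about 17%, with every replicate also reaching it, limit read from the data, passing the limit was not always enough; inconclusive = only one of the two conditions met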
Target sequence (P13346 whole entry, looked up): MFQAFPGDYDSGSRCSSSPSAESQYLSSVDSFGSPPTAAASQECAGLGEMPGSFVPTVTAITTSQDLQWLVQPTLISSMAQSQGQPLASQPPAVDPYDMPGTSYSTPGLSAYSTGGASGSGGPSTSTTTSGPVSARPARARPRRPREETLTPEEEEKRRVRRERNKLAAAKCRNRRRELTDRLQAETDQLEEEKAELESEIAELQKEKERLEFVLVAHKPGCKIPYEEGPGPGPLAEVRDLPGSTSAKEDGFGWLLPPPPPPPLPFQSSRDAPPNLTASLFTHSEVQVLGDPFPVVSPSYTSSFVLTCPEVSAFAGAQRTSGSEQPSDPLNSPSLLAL
CDK5 p35 inh: blocks human CDK5/p35 kinase activity. Q00535+Q15078. Recombinant CDK5/p35, ADP-Glo luminescence, 60 min. inhibition, % at 10 µM. 0.01% of 330,000 active. AID 488839;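 active = highest replicate inhibition of at least 50% and at least 75% of replicates reaching 50%; inconclusive = only one of the two criteria met; inactive = both criteria failed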;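 note: plate controls were DMSO neutral control for no effect and GW8510 at 10 µM for full effect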
SR-BI uptake up: SR-BI HDL lipid transfer activation | CHO ldlA[mSR-BI] cells, DiI-HDL uptake fluorescence, 3 h; 100 = double the neutral-control signal | activation, % at 12.5 µM | AID 504775 | 0.096% of 320,000 active;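 active = mean replicate activation of at least 60% and every replicate at or above 60%; inconclusive = mean or all-replicate condition met, but not both; inactive = mean below 60% and not all replicates reaching 60%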;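 note: 0% = median plate neutral-control signal and 100% = twice that signal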
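Test system: SR-BI-overexpressing, LDLR-lacking CHO cells; Medium: Ham's F12 with 0.5% BSA, HEPES 25 mM, pH 7.4; Schedule: 3 h, 37 °C; Technique: bottom-read fluorescence, 550/595 nm.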
* marks the source's active call; other numbers are inactive results; ? = inconclusive; · = not tested or not shown; ! = not active in a repeat.

SMILES | SR-BI DiI inh | dFosB act | CDK5 p35 inh | SR-BI uptake up
CCCOc1cccc(C(=O)NC(=S)Nc2cccc(NC(=O)c3ccccc3Cl)c2)c1 | 81* | 3 | 3 | -81
CCc1ccc(NC(=O)C2CCN(S(=O)(=O)c3ccc4c(c3)CC(C)N4C(C)=O)CC2)cc1 (stereo not drawn) | 40 | 4 | 0 | -40
CC(C)CCCCCCCCCCCCC(=O)NCC(=O)NC1C(C)OC(Nc2ncnc3nc[nH]c23)C(O)C1O (stereo not drawn) | 5 | 68* | 1 | -5
COc1cc(OC)cc(-c2c(-c3cccs3)c3cc(-c4ccc(OC)c(OC)c4)ccc3n2C)c1 | 79* | 4 | 0 | -79
CC(=O)Nc1sc(N)nc1-c1ccccc1 | -41 | 2 | 0 | 41
COc1ccc(-c2csc(NC(=O)CCn3cnc4ccccc4c3=O)n2)cc1OC | 75* | ? | -1 | -75
Cn1c(/C=C/c2ccc(Br)cc2)nc2ccccc2c1=O | -2 | -13 | 1 | 2
CCCNC(=O)CN1CCC(c2nc3ccccc3[nH]2)CC1 | -2 | -1 | 0 | 2
COCCNc1nc(-c2ccccc2)nc2ccccc12 | 31 | -19 | 1 | -31
CCOC(=O)c1c(NC(=S)Nc2ccccc2)sc2c1CC(C)(C)SC2 | 95* | -8 | 1 | -95
COc1ccc(C(=O)Nc2ccc(NC(=O)c3ccco3)c(Cl)c2)cc1OC | 75* | 1 | -1 | -75
CCC(C)Oc1cc(-c2ccnc(Nc3cccc(Cl)c3)n2)ccn1 (stereo not drawn) | 26 | 2 | -1 | -26
COc1ccc(OC)c(NC(=O)CCCNC(=O)Cn2cnc3sc(C)c(C)c3c2=O)c1 | 77* | -9 | 0 | -77
CC(C)CN1CC(=O)N2C(c3ccccc3)c3[nH]c4ccccc4c3C[C@H]2C1=O (stereo partly drawn) | 78* | -14 | 2 | -78
CCC1=NN(C(=O)c2ccccc2Br)C(O)(c2ccc(Br)cc2)C1 (stereo not drawn) | -5 | -18 | 0 | 5
O=C(Nc1nc2ccc3ccccc3c2s1)c1ccc(N2CCCCC2)c([N+](=O)[O-])c1 | 65 | -6 | -3 | -65
Cn1cc([N+](=O)[O-])c(C(=O)N2CCCCCC2)n1 | -18 | 3 | -1 | 18
CC(=O)c1cn(CC(=O)Nc2ccccc2F)c2ccccc12 | -11 | -1 | 0 | 11
Cc1cc(C)nc(SCC(=O)NN=Cc2ccc(C)o2)n1 | -12 | 1 | 1 | 12
CCn1c(C)nc2cc(C(=O)N/N=C/c3cccc(OC)c3O)ccc21 | 66 | 22* | -8 | -66
Cc1ccc(C(C)C)c(OCc2ccc(C(=O)N/N=C/c3ccc(O)cc3O)cc2)c1 | 129* | -3 | -1 | -129
CCOC(=O)N1CCN(Cc2cn[nH]c2-c2cc3ccccc3o2)CC1 | 11 | -5 | 4 | -11
CCOc1ccccc1/C=N/NC(=O)c1cccc(S(=O)(=O)N(CC)CC)c1 | 77* | -6 | -8 | -77
C[C@H](CO)N1C[C@H](C)[C@@H](CN(C)C(=O)Nc2ccc(C(F)(F)F)cc2)Oc2c(NC(=O)Cc3ccccc3)cccc2C1=O | 65 | -3 | 0 | -65
COc1cc(/C=C/C(=O)c2ccc3c(c2)OCO3)cc(OC)c1OC | 24 | -1 | 1 | -24
SMILES | SR-BI DiI inh | dFosB act | CDK5 p35 inh | SR-BI uptake up
COc1cc(OC)c(C2=NOC(C(=O)N3CCCc4ccccc43)C2)cc1Cl (stereo not drawn) | 81* | -5 | -4 | -81
CC(C)(C)NC(=S)NNC(=O)c1ccncc1 | -185 | 2 | 1 | 185*
Cc1cccc(NC(=O)CSc2nsc(SCC(=O)Nc3cccc(C)c3)c2C#N)c1 | 34 | 4 | -1 | -34
Cc1ccc(Sc2ncccc2C(=O)NCC(c2ccc(F)cc2)N2CCOCC2)cc1C (stereo not drawn) | 8 | -18 | 1 | -8
NC(=O)c1c(NC(=O)c2ccc(N3C(=O)CCC3=O)cc2)sc2c1CCCC2 | 75* | -6 | 4 | -75
O=C(NNC(=O)c1ccccc1O)c1cc2ccccc2o1 | 145* | -10 | -1 | -145
CCN(CC)CCCNc1nc2ccccc2c2[nH]c3ccc(OC)cc3c12 | 18 | 78* | 1 | -18
CCCCCn1c(N)c(-c2nc3ccccc3s2)c2c([N+](=O)[O-])nn(CC)c(=O)c21 | 83* | -3 | -1 | -83
Cc1occc1C(=O)Nc1ccccc1C#N | -17 | -4 | 0 | 17
O=C1C2C3C=CC(CC3)C2C(=O)N1c1ccccc1F (stereo not drawn) | -21 | -3 | 1 | 21
COc1ccc(CC(=O)Nc2cccc(-c3ccc4nnc(C)n4n3)c2)cc1OC | · | 73* | 0 | ·
CCOc1cc(/C=N/N=C(N)N)ccc1OCc1ccc(Cl)cc1 | -14 | 56* | 0 | 14
COc1cccc(CC(=O)OC(C)C(=O)Nc2ncc(Cl)cc2Cl)c1 (stereo not drawn) | -7 | -5 | 1 | 7
COc1ccc(NC(=O)c2[nH]c(C)c(C(C)=O)c2C)cc1Cl | 75* | -21 | 2 | -75
CCNc1ccc(C(=O)OCC)cc1NC(=O)c1cccc(S(=O)(=O)N(C)c2ccccc2)c1 | 57 | -4 | -1 | -57
NC(=NCCCCCCN=C(N)/N=C(\N)Nc1ccc(Cl)cc1)/N=C(\N)Nc1ccc(Cl)cc1 | -92 | 6 | 2 | 92*!
N#CCCn1cc(/C=N/NC(N)=S)c(-c2ccccc2)n1 | 79* | 0 | 3 | -79
N#Cc1ccsc1NC(=O)CCN1C(=O)C2CCCCC2C1=O (stereo not drawn) | 3 | 0 | 0 | -3
COc1ccccc1NC(=O)c1sc2nc(N3CCOCC3)c3c(c2c1N)CCCC3 | 84* | -8 | -1 | ·
O=[N+]([O-])c1ccc(NC(c2ccccc2)c2ccc3cccnc3c2O)cc1 (stereo not drawn) | 80* | 4 | -1 | -80
O=C(COC(=O)c1cccnc1SCC(=O)NCc1ccccc1)NCc1ccccc1 | -8 | 1 | 1 | 8
Cc1ccc(S(=O)(=O)CCSC(=N)N)cc1 | 1 | -4 | 0 | -1
COc1cc(OC)cc(C(=O)Nc2cccc(N3CCCC3)c2)c1 | 87* | 3 | 1 | -87
COc1ccc(S(N)(=O)=O)cc1C(=O)OCCCOc1ccc(F)cc1 | 34 | -7 | 3 | -34
O=[N+]([O-])c1ccc(NC2CCCC2)cc1 | 6 | -2 | 3 | -6
O=C(COc1coc(CN2CCN(c3ccccc3F)CC2)cc1=O)NC1CCCC1 | 8 | -3 | 0 | -8
CN(C)C(=O)N1CCN(C(=O)N2CCOCC2)CC1 | -75 | -11 | -1 | 75*
COc1ccccc1CCN=C(N)NS(=O)(=O)c1ccccc1F | -2 | -6 | 1 | 2
COc1cc(NC(C)CCCNC(C)C)c2ncccc2c1OC (stereo not drawn) | 45 | -8 | 2 | -45
